From PubChem
Only some compounds are listed: those with a hit (about 1.8% of all), similar ones and a draw of the others.
CHRM4 antagonist: blocks acetylcholine activation of human M4 receptor | P08173 | CHO-hM4 cells, ACh EC80, Fluo-8 calcium fluorescence | inhibition, % at 3 µM | 0.73% of 360,000 active;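 active = inhibition above its plate's cutoff, the mean inhibition of sample wells plus 3 SD, cut at about 27% in these data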;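 note: 0% = acetylcholine EC80 with DMSO and 100% = DMSO without agonist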
Target sequence (P08173 whole entry, looked up): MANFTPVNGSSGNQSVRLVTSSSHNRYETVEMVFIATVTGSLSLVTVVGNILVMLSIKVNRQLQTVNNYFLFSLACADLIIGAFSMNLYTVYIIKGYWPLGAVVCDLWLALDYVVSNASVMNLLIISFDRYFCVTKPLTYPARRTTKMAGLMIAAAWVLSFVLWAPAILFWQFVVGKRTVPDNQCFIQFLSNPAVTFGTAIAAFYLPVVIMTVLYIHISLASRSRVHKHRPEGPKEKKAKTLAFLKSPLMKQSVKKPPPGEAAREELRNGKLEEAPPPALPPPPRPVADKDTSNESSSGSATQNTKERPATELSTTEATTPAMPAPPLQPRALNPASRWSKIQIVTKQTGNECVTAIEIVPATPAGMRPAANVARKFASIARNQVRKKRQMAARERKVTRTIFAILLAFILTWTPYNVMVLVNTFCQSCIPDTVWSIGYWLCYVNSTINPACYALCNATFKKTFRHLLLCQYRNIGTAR
CHRM4 PAM: potentiates acetylcholine response at human M4 receptor; P08173; CHO-K1 hM4/Gqi5, Fluo-8 calcium fluorescence, ACh EC20; 0% = ACh EC20, 100% = maximal ACh; activation, % at 3 µM; 0.4% of 360,000 active;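 active = activation above its plate's cutoff, the mean activation of sample wells plus 3 SD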
M5 PAM: positive allosteric modulators of human muscarinic M5 receptor | P08912 | activation, % at 3 µM | CHO-K1 hM5, Fluo-8 calcium, ACh EC20 PAM; 0% = ACh EC20, 100% = ACh EC100 | 0.3% of 360,000 active;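 active = activation above the run cutoff, the mean activation of all test compounds plus 3 SD, cut at about 18% in these data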
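Probe or stimulus: acetylcholine, EC20 level; Assay system: human M5 receptor in CHO-K1 cells; Schedule: compound preincubation 140 s before EC20 acetylcholine addition; Technique: intracellular calcium via Fluo-8 fluorescence; Dosing: single-point, 3 µM nominal; Read-out basis: percent activation from peak-over-basal fluorescence ratio, scaled EC20-to-EC100 acetylcholine; Repeats: one well per compound, no replicates.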
CHRM5 agonist: agonists of human muscarinic M5 receptor (CHRM5). P08912. CHO-K1 hM5 cells, Fluo-8 calcium fluorescence; 0% DMSO wells, 100% maximal acetylcholine response. activation, % at 3 µM. 0.19% of 360,000 active. AID 624037;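 active = activation above the run's mean over test compounds plus 3 SD, cut at about 23% in these data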;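 note: signal is peak over basal fluorescence ratio across the kinetic read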
M5 antag: antagonists of human muscarinic M5 receptor (CHRM5); P08912; CHO-hM5 cells, Fluo-8 calcium fluorescence, ACh EC80; inhibition, % at 3 µM; 0.59% of 360,000 active;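 active = inhibition above a per-plate cutoff, the mean of that plate's test compounds plus 3 SD, cut at about 27% in these data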;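 note: 0% = acetylcholine EC80 with DMSO and 100% = DMSO without agonist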
CHRM4 agonist: agonists of human muscarinic M4 receptor (CHRM4); AID 624127; activation, % at 3 µM; P08173; 0.14% of 360,000 active; CHO-K1 hM4/Gqi5, Fluo-8 calcium fluorescence; vehicle 0%, full acetylcholine response 100%;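 active = activation above the run mean over all test wells plus 3 SD, cut at about 32% in these data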;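 note: peak over basal fluorescence ratio per well then scaled between controls; 0% = DMSO wells and 100% = acetylcholine at EC100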
* = called active by the depositor.

SMILES | CHRM4 antagonist | CHRM4 PAM | M5 PAM | CHRM5 agonist | M5 antag | CHRM4 agonist
O=C(NCCN1CCC2(CC1)C(=O)NCN2c1cccc(F)c1)c1ccc2ccccc2c1 | 101* | -18 | -25 | 52* | 99* | 107*
OCC(Br)CBr (stereo not drawn) | -8 | 6 | -1 | 3 | 4 | 1
CC(C)C[C@@H]1COc2cc(N3CCN(C)CC3)ccc2S(=O)(=O)N1 | 3 | 1 | 5 | 2 | -9 | 1
c1ccc(-c2cc(-c3ccccc3)[n+](-c3ccccc3)c(-c3ccccc3)c2)cc1 | 73* | -41 | -31 | -12 | 48* | 11
COc1cc(/C=C/c2nc3ccccc3c(=O)n2-c2ccc(O)cc2)ccc1O | 29* | -12 | -12 | 3 | 25 | 22
O=C1CCCN1CC#CCN1CCCC1 | 81* | -19 | -15 | 103* | 95* | 84*
CCOC(=O)[C@]12Cc3cc(OC)ccc3[C@H]1N(C1CCCCC1)C(=O)c1cc(OC)ccc12 | 0 | 0 | 3 | 8 | 7 | -2
CC1(C)C[C@H]2C=C(C=O)[C@]3(C=O)C[C@]3(C)[C@H]2C1 | 35* | -13 | 13 | 8 | -3 | 3
CCOP(=O)(OCC)C(C)(C)NC(=O)C(Cl)(Cl)Cl | 1 | 14 | 2 | 2 | -1 | 0
C[N+](C)(C)c1ccccc1 | -6 | 1 | -17 | 52* | -1 | 2
C[N+]1(C)C2CCC1CC(OC(=O)C(CO)c1ccccc1)C2 (stereo not drawn) | 98* | -26 | -16 | -10 | 99* | 2
CN(C)C(CNC(=O)Cc1c(Cl)cccc1Cl)c1ccccc1 (stereo not drawn) | 17 | -20 | -16 | -12 | 41* | 1
C[n+]1c(-c2ccccc2)cc(-c2ccc(Cl)cc2)cc1-c1ccccc1 | 1 | -2 | 1 | -9 | 7 | 2
Cc1ccc(-c2cc(-c3ccccc3)cc(-c3ccccc3)[n+]2-c2ccccc2)cc1 | 79* | -22 | -42 | -5 | 49* | 21
CC(C)Oc1ccc(CC2(CCc3ccncc3)C(=O)NC(=O)NC2=O)cc1 | 6 | -3 | -10 | 3 | 10 | 13
CCN1CCC2(CC1)NC(=O)c1ccccc1O2 | -14 | 6 | 9 | -7 | -13 | 1
O=C(c1ccc(Cl)cc1)C1CCCN(Cc2cccc3ncccc23)C1 (stereo not drawn) | 20 | -36 | -37 | -13 | 34* | 5
CCc1ccc(NC2=NCCCS2)cc1 | -26 | 0 | -4 | -8 | 9 | 2
C[C@]12CCC(=O)C=C1CCC1C2CC[C@@]2(C)C1CC[C@]2(C)O (stereo partly drawn) | 1 | -6 | -11 | 0 | 18 | 6
CCSP1(=S)N=C(N2CCOCC2)C(C#N)=C2CCCN21 (stereo not drawn) | 5 | 1 | -6 | -4 | 4 | 0
Cc1ccc(O)c(CN2CCC3CCC(C3)C2)c1 (stereo not drawn) | 0 | -10 | -4 | -10 | 10 | 0
CC(C)(C)NC(=O)Cn1cc(C(=O)c2ccccc2F)c2ccccc21 | -5 | 3 | -4 | 2 | -10 | 0
CCOC(=O)[C@]12Cc3cc(C)ccc3[C@H]1N(Cc1ccccc1)C(=O)c1ccccc12 | 4 | -4 | -24 | -8 | 18 | 5
O=C(CCCN1CCC2(CC1)C(=O)NCN2c1ccccc1)c1ccc(F)cc1 | 99* | -20 | -21 | 81* | 96* | 135*
COc1ccccc1Sc1ccccc1CC(C)N (stereo not drawn) | 8 | 9 | 2 | -5 | 8 | 10
CCCCCCn1c(=O)c(C(=O)Nc2ncccc2C)c(O)c2ccccc21 | 1 | -2 | 3 | 1 | -2 | 1
C[N+]1(C)C2CCC1CC(OC(=O)c1ccccc1)C2 (stereo not drawn) | -3 | -23 | -22 | -18 | 6 | 0
NC(=O)c1c(NC(=O)c2ccc(S(=O)(=O)N(CCCl)CCCl)cc2)sc2c1CCCCC2 | 4 | -8 | -4 | 1 | -1 | 1
